The source of these data is ChEMBL document CHEMBL4118283, “Discovery of a novel 2-(1H-pyrazolo[3,4-b]pyridin-1-yl)thiazole derivative as an EP1 receptor antagonist and in vivo studies in a bone fracture model” (Bioorg Med Chem Lett, 2018).

Calls of active or inactive are those of the source. The rule behind the calls is not given here.

For orientation: IC50 means the concentration that inhibits the measured activity by half. Higher therefore signals lower potency. What is called CLint scaled is the capacity of the preparation to metabolise the compound, expressed as a volume cleared per time. A low value points to greater metabolic stability. The term Cmax denotes the maximum level reached in the sampled fluid or tissue. Usually Ki stands for the dissociation constant of the complex between target and ligand, obtained from inhibition or displacement. Higher therefore signals lower affinity. Usually bioavailability stands for the share of a dose that reaches the circulation, judged against a reference dose that is usually intravenous. High values mean much systemic uptake, low ones little systemic uptake. What is called inhibition is the change of the read-out against control, counted positive when it falls. A high value points to strong suppression.

Data set [1] has as its target T1, Prostaglandin E2 receptor EP1 subtype (Homo sapiens, UniProt P34995).
T1 sequence (P34995 whole entry): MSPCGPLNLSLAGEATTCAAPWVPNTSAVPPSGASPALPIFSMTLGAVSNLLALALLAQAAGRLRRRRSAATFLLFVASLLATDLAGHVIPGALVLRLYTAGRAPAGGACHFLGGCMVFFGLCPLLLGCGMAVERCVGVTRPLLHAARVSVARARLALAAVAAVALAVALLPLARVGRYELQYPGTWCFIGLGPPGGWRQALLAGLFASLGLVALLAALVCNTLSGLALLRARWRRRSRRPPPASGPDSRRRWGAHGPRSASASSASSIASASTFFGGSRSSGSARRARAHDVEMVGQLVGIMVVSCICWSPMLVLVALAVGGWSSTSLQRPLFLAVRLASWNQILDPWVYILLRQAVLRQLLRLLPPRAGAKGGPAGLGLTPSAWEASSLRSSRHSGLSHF
Description: Antagonist activity at EP1 receptor (unknown origin) by reporter gene assay. It counts as functional.

Data set [2] is described as follows: Protein binding in Sprague-Dawley rat plasma at 10 to 100 mg/kg, po by LC-MS/MS analysis. The following applies: read-out: PPB (converted). Format: ADME, organism-based.
Data set [3] can be described thus: Intrinsic clearance in rat. Format: ADME, organism-based. The following applies: in vivo.
Data set [4] is described as follows: Intrinsic clearance in human. The following applies: in vivo. It counts as ADME, organism-based.
Data set [5] in a line: Drug uptake in Sprague-Dawley rat plasma at 100 mg/kg, po after 24 hrs by LC-MS/MS analysis. It counts as ADME, organism-based. The following applies: in vivo. Put shortly:
(§1)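 Single oral dose of 10, 30 or 100 mg/kg to 7-week-old female Sprague–Dawley rats (n = 3), vehicle 10% v/v DMSO, 5% v/v Cremophor EL, 85% v/v water. Subclavian-vein blood drawn at 0.5, 1, 2, 4, 8 and 24 h post dose; plasma separated by centrifugation and drug measured by LC-MS/MS.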

Data set [6] in a line: Cmax in Sprague-Dawley rat at 100 mg/kg, po by LC-MS/MS analysis. Format: ADME, organism-based. Further details: dose 100 mg/kg, route oral. Conditions: in vivo. Put shortly: as §1
Data set [7] can be described thus: Cmax in Sprague-Dawley rat at 30 mg/kg, po by LC-MS/MS analysis. Format: ADME, organism-based. Also noted: dose 30 mg/kg, route oral. Conditions: in vivo. Put shortly:
as §1

The target of data set [8] is T1, Prostaglandin E2 receptor EP1 subtype. Description: Binding affinity to EP1 receptor (unknown origin) by binding assay.
The test system of data set [9] is Rattus norvegicus. Description: Osteogenic activity in Sprague-Dawley rat drill-hole femoral fracture model assessed as callus formation at 30 mg/kg, po bid for 28 days. It counts as functional, organism-based. The following applies: in the assay text read “closed” for “drill-hole”. The method, boiled down:
(§2)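 Closed mid-diaphyseal femur fracture in 8-week-old Sprague–Dawley rats under ip pentobarbital (50 mg/kg). Medial parapatellar arthrotomy, 1 mm drill hole at intercondylar fossa, 21-gauge needle inserted through the medullary canal, fracture by three-point bending. Oral drug or 0.5% MC vehicle given for 28 days. Radiographs at 0, 7, 14, 21, 28 days; outer hard callus area traced by image analysis.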

Data set [10] deals with Prostaglandin E2 receptor EP4 subtype (Homo sapiens, UniProt P35408). Description: Binding affinity to EP4 receptor (unknown origin).
Prostaglandin E2 receptor EP4 subtype, sequence (P35408 whole entry): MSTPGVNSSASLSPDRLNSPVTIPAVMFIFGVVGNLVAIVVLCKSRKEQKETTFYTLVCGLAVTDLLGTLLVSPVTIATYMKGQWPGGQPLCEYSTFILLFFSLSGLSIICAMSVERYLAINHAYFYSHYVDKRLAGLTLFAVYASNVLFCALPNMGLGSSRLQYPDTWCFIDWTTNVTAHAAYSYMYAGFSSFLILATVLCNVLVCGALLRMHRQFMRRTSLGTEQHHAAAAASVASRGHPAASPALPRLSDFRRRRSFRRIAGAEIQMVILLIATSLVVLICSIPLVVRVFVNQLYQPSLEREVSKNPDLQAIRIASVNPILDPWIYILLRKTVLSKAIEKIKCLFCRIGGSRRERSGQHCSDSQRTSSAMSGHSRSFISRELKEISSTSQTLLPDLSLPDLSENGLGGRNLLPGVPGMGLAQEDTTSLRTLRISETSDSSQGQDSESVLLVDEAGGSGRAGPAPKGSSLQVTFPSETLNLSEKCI
In data set [11] the test system is Rattus norvegicus. The experiment in a line: AUC (0 to 8 hrs) in Sprague-Dawley rat at 10 to 100 mg/kg, po by LC-MS/MS analysis. It counts as ADME, organism-based. The following applies: in vivo. The method, boiled down: as §1
For data set [12], the target named is T2, Prostaglandin E2 receptor EP3 subtype (Homo sapiens, UniProt P43115).
T2 sequence (P43115 whole entry): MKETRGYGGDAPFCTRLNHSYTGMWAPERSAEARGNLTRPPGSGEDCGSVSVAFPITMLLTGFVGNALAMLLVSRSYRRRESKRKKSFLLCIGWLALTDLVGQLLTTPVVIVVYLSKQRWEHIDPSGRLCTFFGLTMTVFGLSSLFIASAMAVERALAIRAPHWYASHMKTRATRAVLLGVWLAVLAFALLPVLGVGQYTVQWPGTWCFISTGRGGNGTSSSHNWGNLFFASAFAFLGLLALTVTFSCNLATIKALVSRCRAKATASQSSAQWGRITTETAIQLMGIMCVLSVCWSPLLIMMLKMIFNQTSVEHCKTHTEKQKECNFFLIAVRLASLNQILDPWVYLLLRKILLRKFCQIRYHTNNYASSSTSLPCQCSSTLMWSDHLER
Description: Binding affinity to EP3 receptor (unknown origin).

Data set [13] can be described thus: Drug uptake in Sprague-Dawley rat plasma at 30 mg/kg, po qd for 4 weeks by LC-MS/MS analysis. It counts as ADME, organism-based. The following applies: in vivo, 672 h. The method, boiled down: (§3)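 Sprague–Dawley rats with femoral fractures dosed orally for 28 days (30 mg/kg once daily, 30 mg/kg twice daily, or 100 mg/kg once daily). Subclavian-vein blood taken 30 min before dosing (trough) or 1 h after dosing on days 1, 2, 3, 7, 14, 21 and 28; plasma drug measured by LC-MS/MS.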

Data set [14] in a line: Drug uptake in Sprague-Dawley rat plasma at 30 mg/kg, po bid for 4 weeks by LC-MS/MS analysis. It counts as ADME, organism-based. Conditions: in vivo, 672 h. Put shortly:
as §3

The nature of data set [15]: Cmax in Sprague-Dawley rat at 10 mg/kg, po by LC-MS/MS analysis. It counts as ADME, organism-based. Also noted: dose 10 mg/kg, route oral. The following applies: in vivo. Put shortly:
as §1

Data set [16] in a line: Cmax in Sprague-Dawley rat at 10 to 100 mg/kg, po by LC-MS/MS analysis. It counts as ADME, organism-based. The following applies: in vivo. The method, boiled down: as §1
Data set [17] deals with Rattus norvegicus. The experiment in a line: Osteogenic activity in Sprague-Dawley rat drill-hole femoral fracture model assessed as callus formation at 30 mg/kg, po qd for 28 days. It counts as functional, organism-based. Conditions: in the assay text read “closed” for “drill-hole”. The method, boiled down: as §2
The next data set has as its system Salmonella typhimurium. Description: Mutagenicity in Salmonella typhimurium by Ames test. Format: toxicity, organism-based. The following applies: salmonella enterica subsp. enterica serovar typhimurium. A general note: In the Ames test, an excess of revertant colonies over the control signals mutagenicity.
A short description of data set [18]: Oral bioavailability in Sprague-Dawley rat at 10 to 100 mg/kg by LC-MS/MS analysis. It counts as ADME, organism-based. Conditions: in vivo.
The subject of data set [19] is Rattus norvegicus. The experiment in a line: Osteogenic activity in Sprague-Dawley rat drill-hole femoral fracture model assessed as callus formation at 100 mg/kg, po qd for 28 days. Format: functional, organism-based. Conditions: in the assay text read “closed” for “drill-hole”. The method, boiled down: as §2
A short description of data set [20]: Permeability in MDCK cells. Format: ADME, cell-based, Canis lupus familiaris. The following applies: dog, read-out: permeability.
The target of data set [21] is Prostaglandin E2 receptor EP2 subtype (Homo sapiens, UniProt P43116). Description: Binding affinity to EP2 receptor (unknown origin).
Prostaglandin E2 receptor EP2 subtype, sequence (P43116 whole entry): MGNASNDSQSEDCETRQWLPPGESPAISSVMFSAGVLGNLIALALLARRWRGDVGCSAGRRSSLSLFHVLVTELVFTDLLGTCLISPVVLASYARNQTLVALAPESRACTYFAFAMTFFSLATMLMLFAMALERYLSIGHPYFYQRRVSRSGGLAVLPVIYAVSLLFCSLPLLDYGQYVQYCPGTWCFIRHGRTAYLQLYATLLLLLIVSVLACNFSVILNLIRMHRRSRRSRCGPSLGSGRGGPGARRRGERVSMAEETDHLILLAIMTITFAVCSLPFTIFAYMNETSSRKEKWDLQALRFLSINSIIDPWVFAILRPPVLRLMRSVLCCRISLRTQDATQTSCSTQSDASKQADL
Data set [22] is described as follows: Drug uptake in Sprague-Dawley rat plasma at 100 mg/kg, po qd for 4 weeks by LC-MS/MS analysis. The following applies: in vivo, 672 h. Format: ADME, organism-based. Put shortly:
as §3

Data set [23] has as its target T3, Prostaglandin E2 receptor EP1 subtype (Homo sapiens) (UniProt P34995).
T3 sequence (whole entry): T1 sequence (P34995 whole entry)
Description: Antagonist activity at EP1 receptor (unknown origin) at 100 nM by reporter gene assay relative to control. It counts as functional. On the technique in general: In a reporter assay the amount or activity of a reporter protein is the signal.

`CN(C)c1ccc2c(-c3ccccc3)nn(-c3nc(C(=O)O)cs3)c2n1` displayed an IC50 in data set [1] of 12 nM.
On to `O=C(O)c1csc(-n2nc(-c3ccccc3)c3ccc(C(F)(F)F)nc32)n1`, for which, in data set [2], the fraction unbound was 0.026. Further, the figures for the CLint scaled in data set [3] and in [4] were 94 mL/min/kg and 70 mL/min/kg, respectively. Further, the Drug uptake entry in data set [5], in data set [13], in data set [14] and in data set [22] was “Active” each time. Further, the Cmax in data set [6] was 179 µM; in data set [7], 75.1 µM; in data set [15], 24.8 µM; in data set [16], 2.62 µM. Besides, the inhibitory constant (Ki) is 8.7 nM in data set [8], greater than 2700 nM in [10], greater than 5000 nM in data set [12] and greater than 8700 nM in data set [21]. In addition, the result with Rattus norvegicus [9], in the data set with Rattus norvegicus [17] and with Rattus norvegicus [19] was Active. In addition, the AUC with Rattus norvegicus [11] turned out to be 5.71 microM/L.hr. The midpoint of inhibition in data set [1], the IC50, lay at 0.3 nM. Also, the Activity entry in the data set with Salmonella typhimurium was “Non-Toxic”. The bioavailability in data set [18] is 26%. In addition, in [20], the Papp is 23.5 ×10⁻⁶ cm/s.
In the case of `O=C(O)c1csc(-n2nc(-c3ccccc3)c3ncc(C(F)(F)F)cc32)n1`, the IC50 in [1] came out at 12 nM.
Regarding `O=C(O)c1csc(-n2nc(-c3ccccc3)c3ccc(C(F)(F)F)cc32)n1`, in the data set on Rattus norvegicus [11], the AUC was found to be 9.27 microM/L.hr. In data set [16], the peak level (Cmax) was 5.34 µM.
In turn, `O=C(O)c1csc(-n2nc(-c3ccccc3)c3ccc(N4CCC4)nc32)n1` had an IC50 in data set [1] of 40 nM.
Turning to `O=C(O)c1csc(-n2nc(C3=CCCCO3)c3ccc(C(F)(F)F)cc32)n1`, the figures for the CLint scaled in data set [3] and in data set [4] were 232 mL/min/kg and 146 mL/min/kg, respectively. In data set [1], this compound showed an IC50 of 0.7 nM. In addition, the Papp in [20] worked out at 39 ×10⁻⁶ cm/s.
In the case of `O=C(O)c1csc(-n2nc(-c3ccccc3)c3ccc(N4CCCC4)nc32)n1`, the inhibition in data set [23] was found to be 11%.
Turning to `O=C(O)c1csc(Cn2nc(-c3ccccc3)c3ccc(C(F)(F)F)cc32)n1`, the CLint scaled came to 111 mL/min/kg in [3] and 48 mL/min/kg in data set [4]. Also, the IC50 in data set [1] stood at 12 nM. For the same compound, in data set [20], the Papp was determined as 19.7 ×10⁻⁶ cm/s.
